Test results taken from ChEMBL document CHEMBL5042555, “Development of Myostatin Inhibitory d-Peptides to Enhance the Potency, Increasing Skeletal Muscle Mass in Mice” (ACS Med Chem Lett, 2022).
Activity calls are given as the source filed them. The rule behind the calls is not given here. Non-standard residues stand in square brackets, D forms with d. Residues, ends and D or L forms follow the SMILES beside them. Chg = N[C@H](C(=O)O)C1CCCCC1

Tests used:
[1] = molecular target: T1, Growth/differentiation factor 8 (Homo sapiens, UniProt O14793); assay: Inhibition of myostatin (unknown origin) expressed in HEK293 cells transfected with Smad2/3 responsive reporter plasmid incubated for 4 hrs by dual luciferase reporter gene based assay; assay type: cell-based
T1 sequence (O14793 whole entry): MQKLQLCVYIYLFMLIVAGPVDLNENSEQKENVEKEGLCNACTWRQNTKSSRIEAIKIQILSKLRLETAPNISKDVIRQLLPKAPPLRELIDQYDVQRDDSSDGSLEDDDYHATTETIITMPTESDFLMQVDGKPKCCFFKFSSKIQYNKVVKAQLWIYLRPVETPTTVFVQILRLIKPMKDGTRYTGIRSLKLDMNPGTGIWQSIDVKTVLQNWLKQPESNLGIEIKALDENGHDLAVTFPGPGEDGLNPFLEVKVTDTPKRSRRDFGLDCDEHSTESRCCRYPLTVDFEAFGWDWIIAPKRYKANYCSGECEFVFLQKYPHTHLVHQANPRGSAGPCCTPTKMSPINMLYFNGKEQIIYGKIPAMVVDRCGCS

[2] = Inhibition of GDF-11 (unknown origin) expressed in HEK293 cells transfected with Smad2/3 responsive reporter plasmid incubated for 4 hrs by dual luciferase reporter gene based assay; settings: Homo sapiens, HEK293, 4 h
[3] = Inhibition of activin A (unknown origin) expressed in HEK293 cells transfected with Smad2/3 responsive reporter plasmid incubated for 4 hrs by dual luciferase reporter gene assay; settings: Homo sapiens, HEK293, 4 h
[4] = molecular target: Transforming growth factor beta-1 proprotein (Homo sapiens, UniProt P01137); assay: Inhibition of TGF beta 1 (unknown origin) expressed in HEK293 cells transfected with Smad2/3 responsive reporter plasmid incubated for 4 hrs by dual luciferase reporter gene assay; assay type: cell-based
Outline: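 HEK293 cells co-transfected with Smad-responsive firefly luciferase reporter (pGL4.48[luc2P/SBE/Hygro]) and Renilla control (pGL4.74[hRluc/TK]). Cells starved 8 h in serum-free DMEM, then exposed 4 h to TGF-β1 at 2.5 ng/mL (0.1 nM) with or without peptide (0.025–18 or 0.074–54 μM). SB431542 at 5 μM as positive control. Triplicate means ± SD. IC50 from sigmoidal curve fitting.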

[5] = In vivo inhibition of myostatin in C57BL/6J mouse assessed as increase in weight of tibialis anterior muscles at 0.75 mM, IM administered for 28 days relative to control; assay type: functional; design: scale not given: the % may be the effect or the level left; settings: time 28 day
Outline: (§1)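 Wild-type male C57BL/6J mice, 8 weeks old. Single intramuscular injection at day 0: peptide (30 nmol; 0.75 mM in saline, 40 μL) into left tibialis anterior, saline (40 μL) into right TA. TA muscles collected and weighed at day 28, weight normalized to body weight. Increase expressed relative to saline-injected TA (=100%). Mean ± SD, N = 4–5 mice.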

Mus musculus = assay: In vivo inhibition of myostatin in C57BL/6J mouse assessed as increase in weight of tibialis anterior muscles normalized with body weight at 0.75 mM, IM administered for 28 days; assay type: functional; settings: time 28.0 day; outline: as §1

Sequence of Transforming growth factor beta-1 proprotein (P01137 279-390 limits assumed): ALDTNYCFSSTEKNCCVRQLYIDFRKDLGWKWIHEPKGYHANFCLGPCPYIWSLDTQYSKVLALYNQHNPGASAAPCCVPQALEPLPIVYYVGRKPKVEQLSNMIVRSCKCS

| SMILES | IC50 [1] [µM] | IC50 [2] [µM] | IC50 [3] [µM] | IC50 [4] [µM] | Activity [5] [%] | Activity (Mus musculus) |
| --- | --- | --- | --- | --- | --- | --- |
| CC[C@@H](C)[C@@H](NC(=O)[C@@H](CCCNC(=N)N)NC(=O)[C@@H](Cc1c[nH]c2ccccc12)NC(=O)[C@H](NC(=O)[C@@H](CCCCN)NC(=O)[C@H](NC(=O)[C@@H](CCCNC(=N)N)NC(=O)[C@H](NC(=O)[C@@H](Cc1c[nH]c2ccccc12)NC(=O)[C@@H](CCCNC(=N)N)NC(=O)[C@@H](CCCCN)NC(=O)[C@H](NC(=O)[C@@H](CCCNC(=N)N)NC(=O)[C@H](N)CC(C)C)C1CCCCC1)[C@H](C)CC)C1CCCCC1)[C@H](C)CC)C(=O)N[C@H](Cc1ccc(O)cc1)C(=O)N[C@H](Cc1c[nH]c2ccccc12)C(N)=O | 0.19 | 0.63 | 0.89 | 1.6 | 133 | Active |
| CC[C@H](C)[C@H](NC(=O)[C@H](CCC(N)=O)NC(=O)[C@@H](NC(=O)[C@H](CCCCN)NC(=O)[C@@H](NC(=O)[C@@H](Cc1c[nH]c2ccccc12)NC(=O)[C@H](CCCNC(=N)N)NC(=O)[C@@H](NC(=O)[C@H](Cc1ccc(O)cc1)NC(=O)[C@@H](N)Cc1c[nH]c2ccccc12)[C@@H](C)CC)[C@@H](C)CC)C1CCCCC1)C(=O)N[C@@H](Cc1c[nH]c2ccccc12)C(=O)N[C@@H](CO)C(=O)N[C@@H](CCCCN)C(=O)N[C@H](C(=O)N[C@@H](CCCNC(=N)N)C(=O)N[C@@H](CC(C)C)C(N)=O)C1CCCCC1 (H-WYIR[dW]IK[Chg]QIWSK[Chg]RL-NH2) | 0.26 | 1.4 | 1.4 | 6.7 | 109 | Active |
